These results are taken from paper PMC4083419 (Nature Communications, 2014).

pKd: −log10 of the molar value. Read-outs that look alike come from different tables or passages of the source.

For assay [1], the target named is T1, PhENR (Pyrococcus horikoshii, UniProt O58586). Description: Biocatalytic transformations with PhENR. It counts as biochemical. To be noted: for acceptance as substrate: substrate scope. The method in brief: (§1)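 Substrate (10 mM) was reduced with NADH or NADPH (15 mM) and enzyme in 50 mM buffer. The initial aerobic screen used Tris-HCl at pH 7, 8 or 9. Optimised anaerobic runs used degassed buffer under an Ar flush: 50 mM phosphate for TtENR, 50 mM Tris-HCl for PhENR, both pH 7, with NADPH. Mixtures were shaken 24 h at 30 °C, 120 r.p.m., then EtOAc-extracted. Conversion was read by achiral GC, e.e. by chiral GC or HPLC. One substrate was given in DMF (1% final).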

Assay [2] concerns the target T2, TtENR (Thermus thermophilus, UniProt P83818).
T2 sequence (P83818 1-178): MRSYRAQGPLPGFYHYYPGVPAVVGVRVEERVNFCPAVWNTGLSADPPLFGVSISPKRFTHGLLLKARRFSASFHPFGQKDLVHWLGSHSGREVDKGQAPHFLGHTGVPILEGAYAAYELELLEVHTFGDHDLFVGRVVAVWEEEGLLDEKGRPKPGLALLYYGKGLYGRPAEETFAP
Description: Biocatalytic transformations with TtENR. It counts as biochemical. To be noted: for acceptance as substrate: substrate scope, Table 1. The method in brief:
as §1

Assay [3] concerns the target T2, TtENR. Description: UV-visible difference titration of ligands with TtENR. It counts as binding. An outline of the steps:
(§2)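 UV–visible difference titrations at 25 °C in tandem cuvettes. Putative ligand (enones, enals, a quinone or a hydroxybenzaldehyde) was added both to enzyme solution in the sample cell and to 50 mM Tris-HCl pH 7.5 buffer in the reference cell. Spectral changes were followed as a function of ligand concentration.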

Assay [4] has as its target T1, PhENR. Briefly: UV-visible difference titration of ligands with PhENR. It counts as binding. The method in brief: as §2
Assay [5] has as its target yeast OYE. To be noted: read-out: dissociation constant (Kd); cited from earlier work.
The subject of assay [6] is yeast OYE. The note with it: cited from earlier work; for rate of reduction of the flavin cofactor: biphasic kinetics.
Assay [7] has as its target T2, TtENR. Description: Stopped-flow reductive half reaction of TtENR. The format is biochemical. The note with it: monophasic, 37 °C, 100 mM Tris-HCl pH 7.4. An outline of the steps: (§3)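 Anoxic stopped-flow at 37 °C in a glove box, single-mixing mode. Enzyme was mixed with NADPH or NADH at 0.4–10.0 mM in 100 mM Tris-HCl pH 7.4, with nitrogen-flushed buffers. Flavin reduction was monitored as A458 change with a diode-array detector.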

The target of assay [8] is T2, TtENR. Description: Steady-state turnover. The format is biochemical. The note with it: NADPH and dioxygen as substrates, 50 mM potassium phosphate pH 7.0, 75 °C.
For assay [9], the target named is T1, PhENR. Briefly: Stopped-flow reductive half reaction of PhENR. The format is biochemical. The note with it: monophasic, 37 °C, 100 mM Tris-HCl pH 7.4. An outline of the steps: as §3
The target of assay [10] is T2, TtENR. Briefly: Stopped-flow reoxidation of reduced TtENR. It counts as biochemical. The note with it: air-saturated buffer. An outline of the steps: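 Enzyme in 50 mM potassium phosphate pH 7.0 was reduced anoxically with sodium dithionite, and excess dithionite was removed on a desalting column inside a glove box. Reduced enzyme was mixed in single-mixing stopped-flow at 37 °C with substrate at various concentrations or with air-saturated buffer. FMN reoxidation was followed at A458 by diode array. Curves were fitted with a two-exponential function.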

T1 sequence (O58586 whole entry): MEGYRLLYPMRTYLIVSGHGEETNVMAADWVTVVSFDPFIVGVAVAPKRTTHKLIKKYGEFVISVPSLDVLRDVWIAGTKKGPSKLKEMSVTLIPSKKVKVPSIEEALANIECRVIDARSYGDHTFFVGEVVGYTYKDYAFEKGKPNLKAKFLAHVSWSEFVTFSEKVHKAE

Take `CC(C)=CCCC(C)=CC=O` (mixture of isomers) [Compound 4a, citral]: the acceptance as substrate entry on PhENR [1] (Table 1) and on TtENR [2] was “good substrates” throughout.
`CC1CC(=O)N(c2ccccc2)C1=O` (racemic) [Compound 5b, rac-N-phenyl-2-methylsuccinimide]: the “stereopreference compared with typical OYEs” value at PhENR [1] and on TtENR [2] was “inverted stereopreference” throughout. Besides, the acceptance as substrate result at PhENR [1] (Table 1) and at TtENR [2] was “good substrates” each time.
With `O=C1C=CC(=O)C=C1` [1,4-benzoquinone], the figures for the pKd on TtENR [3] and at PhENR [4] were 3.24 and 2.74, respectively.
Turning to `O=C1C=CCCC1` [Compound 1a, 2-Cyclohexen-1-one], the pKd was 4.49 at yeast OYE [5], 1.40 on TtENR [3] and 1.12 on PhENR [4]. Besides, the acceptance as substrate result at PhENR [1] (Table 1) and at TtENR [2] was “accepted but at lower conversion rates” throughout. For the same compound, the oxidative rate kox in the assay on yeast OYE [6] was 102 s⁻¹.
On to `CC1=CC(=O)CC(C)(C)C1=O` [Compound 2a, 2,6,6-trimethylcyclohex-2-ene-1,4-dione], for which the “stereopreference compared with typical OYEs” value on PhENR [1] and at TtENR [2] was “inverted stereopreference” in each case. The acceptance as substrate entry at PhENR [1] (Table 1) and on TtENR [2] was “good substrates” throughout.
With `CC/C=C(\C)C=O` [Compound 3a, (E)-2-methylpent-2-enal], on PhENR [1] (Table 1), the conversion entry is on record as “full conversion” and the acceptance as substrate result was “good substrates”. For the same compound, the acceptance as substrate result at TtENR [2] is “good substrates”.
In the case of `NC(=O)C1=CN([C@@H]2O[C@H](COP(=O)(O)OP(=O)(O)OC[C@H]3O[C@@H](n4cnc5c(N)ncnc54)[C@H](O)[C@@H]3O)[C@@H](O)[C@H]2O)C=CC1` [NADH], the “reductive rate (kred)” value on TtENR [7] was 0.25 s⁻¹.
In turn, `NC(=O)C1=CN([C@@H]2O[C@H](COP(=O)(O)OP(=O)(O)OC[C@H]3O[C@@H](n4cnc5c(N)ncnc54)[C@H](OP(=O)(O)O)[C@@H]3O)[C@@H](O)[C@H]2O)C=CC1` [NADPH] yielded a turnover rate kcat at TtENR [8] of 0.36 s⁻¹. In addition, at TtENR [8] (read-out: KM(NADPH)), the Km is 50 µM. In addition, the “reductive rate (kred)” value stood at 0.15 s⁻¹ at TtENR [7] and 0.06 s⁻¹ on PhENR [9]. Moreover, the “rate of reduction of the flavin cofactor” value in the assay on yeast OYE [6] (first printed rate) was 1.18 s⁻¹; with yeast OYE [6] (second printed rate) it was 0.3 s⁻¹.
In the case of `O=O` [dioxygen], the “kox, reoxidation of the cofactor” value on TtENR [10] stood at 57 s⁻¹.
Consider `O=Cc1ccc(O)cc1` [pHB, p-hydroxybenzaldehyde], for which the pKd was 4.60 at TtENR [3] and 4.44 at PhENR [4].

In general, pKd refers to the negative decadic logarithm of the Kd, by convention in mol/L. Broadly, the Km is the substrate concentration at which the rate is half of its maximum.
